ChEMBL document CHEMBL4270599, “Synthesis of a 3'-C-ethynyl-β-d-ribofuranose purine nucleoside library: Discovery of C7-deazapurine analogs as potent antiproliferative nucleosides” (Eur J Med Chem, 2018)

How the values were obtained:
L1210 = assay: Antiproliferative activity against mouse L1210 cells after 48 hrs by Coulter counter method; assay type: functional, cell-based; conditions: L1210, 48 h
Procedure, shortened: (§1)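 Cell count assay in 96-well microtiter plates; (5–7.5) × 10⁴ tumor cells per well plus test compound. Cells proliferated at 37 °C in humidified CO₂-controlled atmosphere, 48 h for murine leukemia L1210, 72 h for human lymphocytic CEM and cervix carcinoma HeLa. Counted by Coulter counter; IC₅₀ is the concentration that inhibits proliferation by 50%.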

HeLa = assay: Antiproliferative activity against human HeLa cells after 72 hrs by Coulter counter method; assay type: functional, cell-based; procedure, shortened: as §1
HCT-15 [1] = assay: Cytotoxicity against human HCT15 cells after 48 hrs by SRB assay; assay type: functional; conditions: HCT-15, 48 h
KM12 = assay: Cytotoxicity against human KM12 cells after 48 hrs by SRB assay; assay type: functional; conditions: KM12, 48 h
OVCAR-3 = assay: Cytotoxicity against human OVCAR3 cells after 48 hrs by SRB assay; assay type: functional; conditions: OVCAR-3, 48 h
SN12C [2] = assay: Cytotoxicity against human SN12C cells after 48 hrs by SRB assay; assay type: functional
TK-10 [3] = assay: Cytotoxicity against human TK10 cells after 48 hrs by SRB assay; assay type: functional; conditions: TK-10, 48 h
MOLT-4 = assay: Growth inhibition of human MOLT4 cells assessed as cell growth at 10^-8 M incubated for 48 hrs by sulforhodamine B assay relative to control; assay type: functional; conditions: MOLT-4, 48 h, read-out: Activity
SR = assay: Growth inhibition of human SR cells assessed as cell growth at 10^-8 M incubated for 48 hrs by sulforhodamine B assay relative to control; assay type: functional; conditions: read-out: Activity
NCI-H226 = assay: Growth inhibition of human NCI-H226 cells assessed as cell growth at 10^-8 M incubated for 48 hrs by sulforhodamine B assay relative to control; assay type: functional; conditions: NCI-H226, 48 h, read-out: Activity
SK-MEL-2 [4] = assay: Growth inhibition of human SK-MEL-2 cells assessed as cell growth at 10^-8 M incubated for 48 hrs by sulforhodamine B assay relative to control; assay type: functional; conditions: SK-MEL-2, 48 h, read-out: Activity
SK-MEL-5 = assay: Growth inhibition of human SK-MEL-5 cells assessed as cell growth at 10^-8 M incubated for 48 hrs by sulforhodamine B assay relative to control; assay type: functional; conditions: SK-MEL-5, 48 h, read-out: Activity
OVCAR-8 = assay: Growth inhibition of human OVCAR8 cells assessed as cell growth at 10^-8 M incubated for 48 hrs by sulforhodamine B assay relative to control; assay type: functional; conditions: OVCAR-8, 48 h, read-out: Activity
SK-OV-3 = assay: Growth inhibition of human SKOV3 cells assessed as cell growth at 10^-8 M incubated for 48 hrs by sulforhodamine B assay relative to control; assay type: functional; conditions: SK-OV-3, 48 h, read-out: Activity
786-0 = assay: Growth inhibition of human 786-0 cells assessed as cell growth at 10^-8 M incubated for 48 hrs by sulforhodamine B assay relative to control; assay type: functional; conditions: 786-0, 48 h, read-out: Activity
SN12C [5] = assay: Growth inhibition of human SN12C cells assessed as cell growth at 10^-8 M incubated for 48 hrs by sulforhodamine B assay relative to control; assay type: functional; conditions: read-out: Activity
K562 = assay: Growth inhibition of human K562 cells assessed as cell growth at 10^-7 M incubated for 48 hrs by sulforhodamine B assay relative to control; assay type: functional; conditions: K562, 48 h, read-out: Activity
NCI-H322M = assay: Growth inhibition of human NCI-H322M cells assessed as cell growth at 10^-7 M incubated for 48 hrs by sulforhodamine B assay relative to control; assay type: functional; conditions: read-out: Activity
HCT-116 = assay: Growth inhibition of human HCT116 cells assessed as cell growth at 10^-7 M incubated for 48 hrs by sulforhodamine B assay relative to control; assay type: functional; conditions: HCT-116, 48 h, read-out: Activity
HCT-15 [6] = assay: Growth inhibition of human HCT15 cells assessed as cell growth at 10^-7 M incubated for 48 hrs by sulforhodamine B assay relative to control; assay type: functional; conditions: HCT-15, 48 h, read-out: Activity
SNB-19 [7] = assay: Growth inhibition of human SNB19 cells assessed as cell growth at 10^-7 M incubated for 48 hrs by sulforhodamine B assay relative to control; assay type: functional; conditions: SNB-19, 48 h, read-out: Activity
SK-MEL-2 [8] = assay: Growth inhibition of human SK-MEL-2 cells assessed as cell growth at 10^-7 M incubated for 48 hrs by sulforhodamine B assay relative to control; assay type: functional; conditions: SK-MEL-2, 48 h, read-out: Activity
SN12C [9] = assay: Growth inhibition of human SN12C cells assessed as cell growth at 10^-7 M incubated for 48 hrs by sulforhodamine B assay relative to control; assay type: functional; conditions: read-out: Activity
TK-10 [10] = assay: Growth inhibition of human TK10 cells assessed as cell growth at 10^-7 M incubated for 48 hrs by sulforhodamine B assay relative to control; assay type: functional; conditions: TK-10, 48 h, read-out: Activity
MDA-MB-231 = assay: Growth inhibition of human MDA-MB-231 cells assessed as cell growth at 10^-7 M incubated for 48 hrs by sulforhodamine B assay relative to control; assay type: functional; conditions: MDA-MB-231, 48 h, read-out: Activity
BT-549 = assay: Growth inhibition of human BT549 cells assessed as cell growth at 10^-7 M incubated for 48 hrs by sulforhodamine B assay relative to control; assay type: functional; conditions: BT-549, 48 h, read-out: Activity
SNB-19 [11] = assay: Growth inhibition of human SNB19 cells assessed as cell growth at 10^-6 M incubated for 48 hrs by sulforhodamine B assay relative to control; assay type: functional; conditions: SNB-19, 48 h, read-out: Activity
RXF 393 = assay: Growth inhibition of human RXF393 cells assessed as cell growth at 10^-6 M incubated for 48 hrs by sulforhodamine B assay relative to control; assay type: functional; conditions: RXF 393, 48 h, read-out: Activity
SNB-19 [12] = assay: Growth inhibition of human SNB19 cells assessed as cell growth at 10^-5 M incubated for 48 hrs by sulforhodamine B assay relative to control; assay type: functional; conditions: SNB-19, 48 h, read-out: Activity
UACC-257 = assay: Growth inhibition of human UACC257 cells assessed as cell growth at 10^-5 M incubated for 48 hrs by sulforhodamine B assay relative to control; assay type: functional; conditions: UACC-257, 48 h, read-out: Activity
SW-620 = assay: Growth inhibition of human SW620 cells assessed as cell growth at 10^-4 M incubated for 48 hrs by sulforhodamine B assay relative to control; assay type: functional; conditions: SW-620, 48 h, read-out: Activity
DU-145 = assay: Growth inhibition of human DU145 cells assessed as cell growth at 10^-4 M incubated for 48 hrs by sulforhodamine B assay relative to control; assay type: functional; conditions: DU-145, 48 h, read-out: Activity
[13] = read-out: pLC50 (the source's name) (converted)
[14] = read-out: LC50 (the source's name)

C#C[C@@]1(O)[C@@H](CO)O[C@@H](n2cc(F)c3c(N)ncnc32)[C@@H]1O
IC50 (L1210): 0.035 µM | IC50 (HeLa): 0.15 µM | TGI (HCT-15 [1]; read-out: TGI): 3.19 µM | GI50 (HCT-15 [1]; read-out: pGI50 (converted)): 0.295 µM | CC50 (HCT-15 [1]; [13]): > 100 µM | TGI (HCT-15 [1]; read-out: pTGI (converted)): 3.16 µM | CC50 (KM12; [14]): > 100 µM | TGI (KM12; read-out: TGI): 24.9 µM | GI50 (KM12; read-out: pGI50 (converted)): 0.501 µM | TGI (KM12; read-out: pTGI (converted)): 25.1 µM | CC50 (OVCAR-3; [14]): > 100 µM | TGI (OVCAR-3; read-out: TGI): > 100 µM | GI50 (OVCAR-3; read-out: pGI50 (converted)): 1.12 µM | TGI (OVCAR-3; read-out: pTGI (converted)): > 100 µM | TGI (SN12C [2]; read-out: TGI): 4.74 µM | CC50 (SN12C [2]; [13]): > 100 µM | TGI (SN12C [2]; read-out: pTGI (converted)): 4.79 µM | CC50 (TK-10 [3]; [14]): > 100 µM | TGI (TK-10 [3]; read-out: TGI): 6.56 µM | GI50 (TK-10 [3]; read-out: pGI50 (converted)): 0.741 µM | TGI (TK-10 [3]; read-out: pTGI (converted)): 6.61 µM | growth at 0.01 µM (MOLT-4): 99% | growth at 0.01 µM (SR): 101% | growth at 0.01 µM (NCI-H226): 92% | growth at 0.01 µM (SK-MEL-2 [4]): 103% | growth at 0.01 µM (SK-MEL-5): 92% | growth at 0.01 µM (OVCAR-8): 96% | growth at 0.01 µM (SK-OV-3): 96% | growth at 0.01 µM (786-0): 94% | growth at 0.01 µM (SN12C [5]): 94% | growth at 0.1 µM (K562): 78% | growth at 0.1 µM (NCI-H322M): 94% | growth at 0.1 µM (HCT-116): 60% | growth at 0.1 µM (HCT-15 [6]): 79% | growth at 0.1 µM (SNB-19 [7]): 79% | growth at 0.1 µM (SK-MEL-2 [8]): 101% | growth at 0.1 µM (SN12C [9]): 80% | growth at 0.1 µM (TK-10 [10]): 102% | growth at 0.1 µM (MDA-MB-231): 88% | growth at 0.1 µM (BT-549): 107% | growth at 1 µM (SNB-19 [11]): 39% | growth at 1 µM (RXF 393): 42% | growth at 10 µM (SNB-19 [12]): 7% | growth at 10 µM (UACC-257): -17% | growth at 100 µM (SW-620): -23% | growth at 100 µM (DU-145): -4%
